The record followed here is ChEMBL document CHEMBL3421528, “Synthesis and evaluation of fluorinated fingolimod (FTY720) analogues for sphingosine-1-phosphate receptor molecular imaging by positron emission tomography” (J Med Chem, 2015).

The test system of data set [1] is Mus musculus. Nature of the data set: In vivo inhibition of S1P1 receptor in mouse assessed as peripheral blood B cells at 1.25 mg/kg, ip after 24 hrs by flow cytometric analysis (reference value: 4.72 +/- 0.53 10^6/ml). It is filed as functional. As to conditions: route intraperitoneal. (A flow cytometer gives signals particle by particle.)
The subject of data set [2] is Mus musculus. Nature of the data set: In vivo inhibition of S1P1 receptor in mouse assessed as peripheral blood CD8+ cells at 1.25 mg/kg, ip after 24 hrs by flow cytometric analysis (reference value: 0.48 +/- 0.05 10^6/ml). The class given is functional. As to conditions: route intraperitoneal; call rule not given here.
The test system of data set [3] is Mus musculus. The experiment in a line: In vivo inhibition of S1P1 receptor in mouse assessed as reduction of peripheral blood CD8+ cells at 1.25 mg/kg, ip after 24 hrs by flow cytometric analysis relative to control. The class given is functional. The following applies: in the assay text read “CD4+ cells” for “CD8+ cells”, route intraperitoneal. An outline of the steps:
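Compound given intraperitoneally at 1.25 mg/kg in 0.9% NaCl (0.2 mg/mL); blood taken retro-orbitally into EDTA after 24 h. Lymphocytes counted by flow cytometry after red-cell lysis and compared with untreated mice. Mean ± SEM, n ≥ 3 independent experiments; p < 0.05 versus control.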

For data set [4], the system named is Mus musculus. Nature of the data set: In vivo inhibition of S1P1 receptor in mouse assessed as peripheral blood WBC at 1.25 mg/kg, ip after 24 hrs by flow cytometric analysis (reference value: 8.94 +/- 0.59 10^6/ml). It is filed as functional. As to conditions: route intraperitoneal.
Data set [5] concerns the target Sphingosine 1-phosphate receptor 1 (Homo sapiens) (UniProt P21453). Nature of the data set: Agonist activity at human S1P1 receptor overexpressed in CHO cells assessed as p44/42 MAPK phosphorylation at 1 uM by Western blot analysis. The class given is cell-based. The following applies: TDE = time-dependent effect. An outline of the steps:
(§1)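 Stably transfected CHO cells overexpressing human S1P1 or S1P3 receptor, serum-starved overnight, then stimulated with test compounds alongside S1P in the same experiment for the indicated times. Cells lysed and lysates resolved on 12% SDS-PAGE gels for Western blot read-out.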

Data set [6] concerns the target Sphingosine 1-phosphate receptor 3 (Homo sapiens) (UniProt Q99500). Nature of the data set: Agonist activity at human S1P3 receptor overexpressed in CHO cells assessed as p44/42 MAPK phosphorylation at 1 uM by Western blot analysis. The following applies: TDE = time-dependent effect. The class given is cell-based. The procedure, abridged: as §1
In a further data set the test system is Kidney. Nature of the data set: Drug uptake in wild type C57BL/6 mouse kidney at 400 KBq/g, iv measured at 90 mins by PET/CT analysis. The class given is ADME, organism-based. The following applies: in vivo, 1.5 h. The procedure, abridged: (§2)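 Male C57BL/6 wild-type mice, 13 weeks old, 21−26 g (n = 4), anaesthetised with isoflurane/O₂. 18F tracer given as a tail-vein bolus of 400 kBq/g in 100 μL, flushed with 100 μL saline. Dynamic list-mode PET was acquired, with CT-defined volumes of interest over the organs. Uptake was expressed as counts/mL in the VOI divided by total mouse counts ×100 (%ID/mL). Time-activity curves ran 0−90 min p.i.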

A further data set deals with Bone. The experiment in a line: Drug uptake in wild type C57BL/6 mouse bone at 400 KBq/g, iv measured at 90 mins by PET/CT analysis. It is filed as ADME, organism-based, Bone element. The following applies: in vivo, 1.5 h. The procedure, abridged:
as §2

Data set [7] can be described thus: Drug uptake in wild type C57BL/6 mouse myocardium at 400 KBq/g, iv measured at 10 mins by PET/CT analysis. It is filed as ADME, organism-based. The following applies: in vivo. The procedure, abridged:
as §2

The subject of data set [8] is Spleen. Nature of the data set: Drug uptake in wild type C57BL/6 mouse spleen at 400 KBq/g, iv measured at 10 mins by PET/CT analysis. As to conditions: in vivo. The class given is ADME, organism-based. The procedure, abridged: as §2
A further data set relates to Blood. The experiment in a line: Drug uptake in wild type C57BL/6 mouse blood at 400 KBq/g, iv measured at 90 mins by PET analysis. It is filed as ADME, organism-based. As to conditions: in vivo, 1.5 h. The procedure, abridged: as §2
Another data set deals with Liver. Nature of the data set: Drug uptake in wild type C57BL/6 mouse liver at 400 KBq/g, iv measured at 10 mins by PET/CT analysis. It is filed as ADME, organism-based. As to conditions: in vivo. The procedure, abridged: as §2
Data set [9] concerns Mus musculus. Nature of the data set: Drug uptake in wild type C57BL/6 mouse body parts at 400 KBq/g, iv measured at 90 mins by PET/CT analysis. The class given is ADME, organism-based. The following applies: in vivo, 1.5 h. The procedure, abridged: as §2
The test system of data set [10] is Lung. Nature of the data set: Drug uptake in wild type C57BL/6 mouse lung at 400 KBq/g, iv measured at 90 mins by PET/CT analysis. The following applies: in vivo, 1.5 h. The class given is ADME, organism-based. An outline of the steps:
as §2

Data set [11] relates to Lung. Nature of the data set: Drug uptake in wild type C57BL/6 mouse lung at 400 KBq/g, iv measured at 20 mins by PET/CT analysis. The class given is ADME, organism-based. The following applies: in vivo. An outline of the steps:
as §2

Data set [12] concerns Mus musculus. The experiment in a line: In vivo inhibition of S1P1 receptor in mouse assessed as reduction of peripheral blood CD4+ cells at 1.25 mg/kg, ip after 24 hrs by flow cytometric analysis relative to control.
In the next data set the test system is Serum. The experiment in a line: Metabolic stability in human serum assessed as retention time at 8.7 MBq at 37 degC after 90 mins by HPLC analysis. The class given is ADME, cell-free. As to conditions: 1.5 h. The procedure, abridged:
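Formulated 18F tracer (20 μL, 8.7 MBq) was added to 200 μL human serum and incubated at 37 °C. Samples were taken at 10, 30, 60 and 90 min and quenched in MeOH/CH₂Cl₂ 1:1. After centrifugation, supernatants were analysed by C18 radio-HPLC (10−90% CH₃CN/0.1% TFA gradient over 15 min, 1.0 mL/min, 254 nm).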

Data set [13] concerns Spleen. Nature of the data set: Drug uptake in wild type C57BL/6 mouse spleen at 400 KBq/g, iv measured at 30 mins by PET/CT analysis. It is filed as ADME, organism-based. The following applies: in vivo, 0.5 h. An outline of the steps: as §2

Sequence of Sphingosine 1-phosphate receptor 1 (Homo sapiens) (P21453 whole entry): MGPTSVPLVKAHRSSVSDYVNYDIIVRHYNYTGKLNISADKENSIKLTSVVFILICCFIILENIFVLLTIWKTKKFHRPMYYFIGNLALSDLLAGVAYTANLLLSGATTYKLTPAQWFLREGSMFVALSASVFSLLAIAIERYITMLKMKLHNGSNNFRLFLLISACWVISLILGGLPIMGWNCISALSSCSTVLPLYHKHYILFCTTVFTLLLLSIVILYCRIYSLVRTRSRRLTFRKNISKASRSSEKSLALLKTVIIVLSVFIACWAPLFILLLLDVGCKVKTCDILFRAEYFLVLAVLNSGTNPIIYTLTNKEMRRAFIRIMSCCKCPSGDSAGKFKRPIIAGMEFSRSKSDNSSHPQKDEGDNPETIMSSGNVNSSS
Sequence of Sphingosine 1-phosphate receptor 3 (Homo sapiens) (Q99500 whole entry): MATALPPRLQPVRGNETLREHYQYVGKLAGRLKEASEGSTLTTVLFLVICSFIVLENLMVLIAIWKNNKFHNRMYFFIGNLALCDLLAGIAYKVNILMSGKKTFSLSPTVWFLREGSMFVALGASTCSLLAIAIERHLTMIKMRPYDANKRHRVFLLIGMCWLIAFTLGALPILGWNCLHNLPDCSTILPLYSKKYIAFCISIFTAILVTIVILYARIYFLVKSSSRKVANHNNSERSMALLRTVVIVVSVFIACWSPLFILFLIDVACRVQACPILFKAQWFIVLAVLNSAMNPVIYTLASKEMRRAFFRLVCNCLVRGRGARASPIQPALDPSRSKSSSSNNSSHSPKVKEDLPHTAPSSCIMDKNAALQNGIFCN

For orientation: inhibition in vivo means the drop in the measured response relative to a control, in per cent. With `NC(CO)(CO)CCc1ccc(CCCCCCCCF)cc1`, the Activity in the data set with Mus musculus [1] is 1.03 ×10⁶ /ml; in the data set with Mus musculus [2] it was 0.03 ×10⁶ /ml; with Mus musculus [4], 3.04 ×10⁶ /ml. In the data set on Mus musculus [3], the inhibition in vivo at 1.25 mg/kg was found to be 95%.

Turning to `CCCCCCCCCCCCC/C=C/[C@@H](O)[C@@H](N)COP(=O)(O)O`, the Activity entry in [5] and in [6] was “tde” throughout.

As for `NC(CO)(CO)CCc1ccc(CCCCCC[18F])cc1`, the Drug uptake in the data set with Kidney was 20 %ID/ml; in the data set on Bone, “Not Active”; in [7], 8 %ID/ml; in the data set on Spleen [8], 7 %ID/ml; in the data set on Blood, 4 %ID/ml; in the data set with Liver it was 25 %ID/ml. For the same compound, the Drug uptake entry with Mus musculus [9] is on record as “Not Active”; in the data set with Lung [10] it was 4 %ID/ml; with Lung [11], 5 %ID/ml.

Take `NC(CO)(CO)CCc1ccc(CCCCCCF)cc1`: the results for the Activity with Mus musculus [1], in the data set with Mus musculus [2] and in the data set on Mus musculus [4] were 2.23 ×10⁶ /ml, 0.25 ×10⁶ /ml and 4.91 ×10⁶ /ml, respectively. In the data set with Mus musculus [3], the inhibition in vivo at 1.25 mg/kg was determined as 59%.

Regarding `NC(CO)(CCc1ccc(CCCCCCCCF)cc1)COP(=O)(O)O` (stereo not given), the Activity result in [5] was “tde”; in the data set with Mus musculus [1], 1.05 ×10⁶ /ml; in the data set on Mus musculus [2], 0.14 ×10⁶ /ml; in data set [6], “tde”; in the data set with Mus musculus [4], 3.93 ×10⁶ /ml. Moreover, the inhibition in vivo at 1.25 mg/kg in the data set on Mus musculus [12] was 89%.

With `NC(CO)(CO)CCc1ccc(CCCCCCCC[18F])cc1`, the Drug uptake was 20 %ID/ml in the data set on Kidney; “Not Active” with Bone; 8.6 %ID/ml in data set [7]; 4 %ID/ml in the data set with Blood; 25 %ID/ml with Liver; “Not Active” in the data set with Mus musculus [9]. In addition, the Drug uptake in the data set with Lung [10] was 4.8 %ID/ml; with Spleen [13], 7.8 %ID/ml; in the data set on Lung [11], 6.4 %ID/ml. The Retention_time in the data set with Serum was 11.15 min.
